ChEMBL document CHEMBL1136985, “New pyridinone derivatives as potent HIV-1 nonnucleoside reverse transcriptase inhibitors” (J Med Chem, 2009)

Tests used:
[1] = Selectivity index, ratio of CC50 for human HeLaP4 cells to EC50 for HIV1 NL4-3; assay type: toxicity, cell-based; settings: read-out: Ratio CC50/EC50
Procedure, shortened: (§1)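 Viability by WST-1 absorbance at 570 nm relative to drug-free control. Divided by EC50 from the 48 h β-galactosidase infection assay with NL4-3 in the same cell type.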

[2] = test system: Human immunodeficiency virus 1; test: Antiviral activity against wild type HIV1 NL4-3 in human HeLaP4 cells assessed as beta-galactosidase activity after 48 hrs; assay type: functional, organism-based; settings: Human immunodeficiency virus 1, NL4-3, HeLaP4, 48 h
Procedure, shortened: (§2)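 Cells plated at 5000/well, incubated 48 h, then medium replaced with compound (0.00128 to 4 µM). Infection 4 h later with cell-free NL4-3 virus equivalent to 100 ng p24. At 48 h postinfection cells lysed in PBS with 0.1% NP-40 and 5 mM MgCl2. β-Galactosidase read with chlorophenol red β-D-galactopyranoside. EC50 taken from dose-response curves.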

[3] = test system: Human immunodeficiency virus 1; test: Antiviral activity against HIV1 NL4-3 with double K103N/L100I mutant in human MT4 cells assessed as inhibition of virus-induced cytopathicity after 5 days by multiple round replication assay; assay type: functional, organism-based; settings: Human immunodeficiency virus 1, NL4-3, MT4, 120 h
Procedure, shortened: (§3)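 MT-4 human T-cells, cultured in RPMI 1640 with 10% heat-inactivated FBS at 37 °C, 5% CO2, infected with HIV-1 NL4-3-derived mutant strains, then exposed to a range of compound concentrations. After 5 days, viability of infected and mock-infected cells read by WST-1 tetrazolium cleavage.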

[4] = test system: Human immunodeficiency virus 1; test: Antiviral activity against HIV1 NL4-3 with Y181C mutant in human MT4 cells assessed as inhibition of virus-induced cytopathicity after 5 days by multiple round replication assay; assay type: functional, organism-based; settings: Human immunodeficiency virus 1, NL4-3, MT4, 120 h; procedure, shortened: as §3
[5] = test system: Human immunodeficiency virus 1; test: Antiviral activity against wild type HIV1 NL4-3 in human TZM-b1 cells assessed as beta-galactosidase activity after 48 hrs; assay type: functional, organism-based; settings: Human immunodeficiency virus 1, NL4-3, TZM-b1, 48 h; procedure, shortened: as §2
[6] = test system: Human immunodeficiency virus 1; test: Antiviral activity against HIV1 NL4-3 with L100I mutant in human TZM-b1 cells assessed as beta-galactosidase activity after 48 hrs by single round replication assay; assay type: functional, organism-based; settings: Human immunodeficiency virus 1, NL4-3, TZM-b1, 48 h
Procedure, shortened: (§4)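 TZM-bl cells (DMEM, 5% heat-inactivated FBS) plated at 5000 cells/well and grown 48 h. Medium replaced with compound at 0.00128–4 µM. After 4 h, cells infected with NL4-3-derived RT-mutant virus equal to 100 ng p24. Virus stocks came from HEK293 cells transfected with sequence-verified mutant clones. At 48 h, cells lysed in PBS/0.1% NP-40/5 mM MgCl2 and β-galactosidase read with CPRG. EC50 taken from dose-response curves.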

[7] = test system: Human immunodeficiency virus 1; test: Antiviral activity against HIV1 NL4-3 with L100I mutant in human MT4 cells assessed as inhibition of virus-induced cytopathicity after 5 days by multiple round replication assay; assay type: functional, organism-based; settings: Human immunodeficiency virus 1, NL4-3, MT4, 120 h; procedure, shortened: as §3
[8] = test system: Human immunodeficiency virus 1; test: Antiviral activity against HIV1 NL4-3 with K103N/V108I double mutant in human TZM-b1 cells assessed as beta-galactosidase activity after 48 hrs by single round replication assay; settings: Human immunodeficiency virus 1, NL4-3, TZM-b1, 48 h
[9] = test system: Human immunodeficiency virus 1; test: Antiviral activity against HIV1 NL4-3 with L100I/V108I double mutant in human TZM-b1 cells assessed as beta-galactosidase activity after 48 hrs by single round replication assay; assay type: functional, organism-based; settings: Human immunodeficiency virus 1, NL4-3, TZM-b1, 48 h; procedure, shortened: as §4
[10] = test system: Human immunodeficiency virus 1; test: Antiviral activity against HIV1 NL4-3 with K103N mutant in human TZM-b1 cells assessed as beta-galactosidase activity after 48 hrs by single round replication assay; assay type: functional, organism-based; settings: Human immunodeficiency virus 1, NL4-3, TZM-b1, 48 h; procedure, shortened: as §4
[11] = test system: Human immunodeficiency virus 1; test: Antiviral activity against HIV1 NL4-3 in human TZM-b1 cells assessed as beta-galactosidase activity after 48 hrs by single round replication assay; settings: Human immunodeficiency virus 1, NL4-3, TZM-b1, 48 h
[12] = test system: Human immunodeficiency virus 1; test: Antiviral activity against HIV1 NL4-3 with K103N/Y181C double mutant in human TZM-b1 cells assessed as beta-galactosidase activity after 48 hrs by single round replication assay; settings: Human immunodeficiency virus 1, NL4-3, TZM-b1, 48 h
[13] = test system: Human immunodeficiency virus 1; test: Antiviral activity against HIV1 NL4-3 with K103N mutant in human MT4 cells assessed as inhibition of virus-induced cytopathicity after 5 days by multiple round replication assay; assay type: functional, organism-based; settings: Human immunodeficiency virus 1, NL4-3, MT4, 120 h; procedure, shortened: as §3
[14] = test system: Human immunodeficiency virus 1; test: Antiviral activity against HIV1 NL4-3 with K103N/L100I double mutant in human TZM-b1 cells assessed as beta-galactosidase activity after 48 hrs by single round replication assay; assay type: functional, organism-based; settings: Human immunodeficiency virus 1, NL4-3, TZM-b1, 48 h; procedure, shortened: as §4
[15] = test system: Human immunodeficiency virus 1; test: Antiviral activity against HIV1 NL4-3 with Y181C mutant in human TZM-b1 cells assessed as beta-galactosidase activity after 48 hrs by single round replication assay; assay type: functional, organism-based; settings: Human immunodeficiency virus 1, NL4-3, TZM-b1, 48 h; procedure, shortened: as §4
[16] = Selectivity index, ratio of CC50 for human TZM-b1 cells to EC50 for HIV1 NL4-3; assay type: toxicity, cell-based; settings: read-out: Ratio CC50/EC50; procedure, shortened: as §1
[17] = test system: Human immunodeficiency virus 1; test: Antiviral activity against HIV1 NL4-3 with V108I mutant in human TZM-b1 cells assessed as beta-galactosidase activity after 48 hrs by single round replication assay; assay type: functional, organism-based; settings: Human immunodeficiency virus 1, NL4-3, TZM-b1, 48 h; procedure, shortened: as §4
[18] = molecular target: Human immunodeficiency virus type 1 reverse transcriptase (Human immunodeficiency virus 1) (UniProt Q72547); test: Inhibition of recombinant HIV1 reverse transcriptase assessed as residual activity at 10 uM by […] incorporation assay relative to control
Procedure, shortened: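 Recombinant HIV-1 RT, compound at 10 µM final (from DMSO). Incubated 10 min at 37 °C, then collected on DEAE filters and washed. Counted by phosphorimager; activity expressed relative to uninhibited RT.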

[19] = test system: Human immunodeficiency virus 1; test: Antiviral activity against HIV1 NL4-3 with Y181C mutant in human HeLaP4 cells assessed as beta-galactosidase activity after 48 hrs by single round replication assay; assay type: functional, organism-based; settings: Human immunodeficiency virus 1, NL4-3, HeLaP4, 48 h
[20] = test system: Human immunodeficiency virus 1; test: Antiviral activity against wild type HIV1 NL4-3 in human MT4 cells assessed as inhibition of virus-induced cytopathicity after 5 days by multiple round replication assay; assay type: functional, organism-based; settings: Human immunodeficiency virus 1, NL4-3, MT4, 120 h
Procedure, shortened: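 MT-4 T cells in RPMI 1640 with 10% FBS were infected with NL4-3 (wild type or RT mutants) and exposed to a range of compound concentrations. After 5 days, viability of infected and mock-infected cells was read by WST-1 cleavage, giving EC50 against viral cytopathicity and CC50 together.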

EC50 [2] | SMILES | EC50 [5] | EC50 [6] | EC50 [8] | EC50 [9] | EC50 [10] | EC50 [11] | EC50 [14] | selectivity ratio [16] | other results
13 nM | CCOC(=O)c1c(OC2CCCC(C)C2C)c(CC)c(C)[nH]c1=O (stereo not given) |  |  |  |  |  |  |  |  | selectivity ratio [1]: 2620
 | O=C1Nc2ccc(Cl)cc2[C@@](C#CC2CC2)(C(F)(F)F)O1 [EFAVIRENZ] | < 1 nM | 17 nM | 34 nM | 14 nM | 31 nM | 235 nM | 3700 nM |  | EC50 [3]: > 10000 nM; EC50 [4]: 4 nM; EC50 [7]: 167 nM; EC50 [12]: 525 nM; EC50 [13]: 320 nM
 | CCc1c(C)[nH]c(=O)c(N(C)C)c1O[C@@H]1C[C@H](C)C[C@H](C)C1 | < 1 nM | 28 nM | > 10000 nM | 1600 nM | 14 nM | > 10000 nM | 2900 nM | > 66000 | EC50 [15]: 177 nM; EC50 [17]: 6 nM; EC50 [12]: 245 nM
236 nM | CCOC(=O)c1c(O[C@H]2C[C@H](C)C[C@H](C)C2)c(CC)c(C)[nH]c1=O |  |  |  |  |  |  |  |  | 
520 nM | CCOC(=O)c1c(OC2CCCC(C)C2)c(CC)c(C)[nH]c1=O (stereo not given) |  |  |  |  |  |  |  |  | selectivity ratio [1]: 192
 | CCc1c(C)[nH]c(=O)c([N+](=O)[O-])c1O[C@@H]1C[C@H](C)C[C@H](C)C1 | < 1 nM | 9 nM | > 10000 nM | 8300 nM | 177 nM | > 10000 nM | > 10000 nM | > 37000 | EC50 [15]: 279 nM; EC50 [17]: 2 nM
 | CCOC(=O)c1c(OC2CCCCCCC2)c(CC)c(C)[nH]c1=O | 700 nM |  |  |  |  |  |  | 83 | Activity [18]: 24%
 | CCOC(=O)c1c(OC2CCCC2)c(CC)c(C)[nH]c1=O | 740 nM |  |  |  |  |  |  | > 135 | Activity [18]: 58.6%
 | CCOC(=O)c1c(OC2CCCCC2)c(CC)c(C)[nH]c1=O | 230 nM |  |  |  |  |  |  | > 435 | Activity [18]: 44.7%
 | CCc1c(C)[nH]c(=O)c(CO)c1O[C@@H]1C[C@H](C)C[C@H](C)C1 | 121 nM |  |  |  |  |  |  | > 826 | 
1200 nM | CCc1c(C)[nH]c(=O)c(N)c1O[C@@H]1C[C@H](C)C[C@H](C)C1 |  |  |  |  |  |  |  |  | selectivity ratio [1]: 83
 | CCc1c(C)[nH]c(=O)c(C)c1O[C@@H]1C[C@H](C)C[C@H](C)C1 | 2 nM | 203 nM | 5100 nM | 833 nM | 142 nM | > 10000 nM | 1400 nM | 40000 | EC50 [15]: 893 nM; EC50 [17]: 121 nM; EC50 [12]: 1200 nM
85 nM | CCOC(=O)c1c(OC2CC(C)CC(C)C2)c(CC)c(C)[nH]c1=O (stereo in doubt; 10B) |  |  |  |  |  |  |  |  | 
 | CCc1c(C)[nH]c(=O)c(C(C)C)c1O[C@@H]1C[C@H](C)C[C@H](C)C1 | < 1 nM | 2 nM | 105 nM | 10 nM | 2 nM | 1100 nM | 44 nM | > 82000 | EC50 [3]: 84 nM; EC50 [20]: 2 nM; EC50 [4]: 19 nM; EC50 [15]: 6 nM; EC50 [7]: 6 nM; EC50 [12]: 642 nM; EC50 [13]: 7 nM

SMILES | EC50 [2] | EC50 [5] | EC50 [6] | EC50 [8] | EC50 [9] | EC50 [10] | EC50 [11] | EC50 [14] | selectivity ratio [16] | other results
CCOC(=O)c1c(O[C@@H]2C[C@H](C)C[C@H](C)C2)c(CC)c(C)[nH]c1=O | 36 nM |  | 2200 nM |  |  | > 10000 nM | > 10000 nM |  |  | selectivity ratio [1]: 1780; EC50 [17]: 5900 nM; EC50 [19]: 2000 nM
